# Mdm2 MdmX PPI: inhibitors of human Mdm2-MdmX association, primary screen, cell-based, luminescence, split luciferase, SaOS-2, uHTS. SaOS-2 split-luciferase Mdm2/MdmX complementation. inhibition, % at 8 µM. 3% of 330,000 active. AID 485346, 2010;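 active = inhibition of at least 50% at 8 µM in the primary screen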
# Beta cell apopt: inhibitors of cytokine-induced beta cell apoptosis, primary screen, luminescence; INS-1E cytokine-induced death, ATP luminescence, 48 h; percent of positive-control rescue, neutral wells zero; protection from apoptosis, % (test concentration not listed); 0.8% of 300,000 active; AID 435005, 2010;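 active = Every replicate reaches about 75%, or at least half do and their mean reaches it too, limit read from the data; inconclusive = At least half of replicates reach the limit but their mean does not; inactive = Under half of replicates reach the limit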;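 note: 0% = cytokine-treated negative control wells and 100% = positive control rescue; higher means more ATP so stronger rescue from cytokine killing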
# SKKanGAS inh: S. pyogenes SKKanGAS growth inhibitors in kanamycin, primary screen, streptokinase expression inhibitor project, SKKanGAS strain, BacTiter-Glo luminescence; 6 h; inhibition, % at 7.5 µM; 1.3% of 300,000 active; AID 1662, 2009;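 active = mean replicate score, as percent of positive control median, at least 50; inconclusive = mean below 50 but one replicate at or above 50; inactive = mean and every replicate below 50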;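 note: strain carries kanamycin resistance gene driven by streptokinase promoter and grows in 40 µg/ml kanamycin; loss of luminescence reflects streptokinase promoter inhibition or plain growth inhibition; 0% = median of DMSO wells and 100% = positive control at its reference dose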
# CSC inhib: cancer stem cell viability inhibitors, primary screen, luminescence | cancer stem cell-like cells viability | inhibition, % at 7.5 µM | 1.1% of 300,000 active | AID 2717, 2010; in the data active = inhibition above about 75%; inconclusive = no clear call, values can overlap the other calls; tested in HMLE shEcad cells
# T cruzi inh: inhibitors of intracellular T. cruzi growth, primary screen, luminescence, NIH3T3 host cells. inhibition, % (no concentration beside the values). 1.4% of 300,000 active. AID 1885, 2009. T. cruzi beta-gal in NIH3T3, 90 h;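 active = mean inhibition across valid replicates above about 55%, limit read from the data; inconclusive = mean below that limit but half or more replicates reach it; inactive = mean below it, under half of replicates reach it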;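 note: signal also drops with host cell toxicity which is not excluded here; 0% = plate median of DMSO wells and 100% = zero luminescence signal; higher percent means less beta-gal luminescence so fewer parasites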
#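 System: NIH/3T3 fibroblasts plus reporter T. cruzi. Medium: DMEM plus 2% FBS. Probe or stimulus: 5000 reporter trypomastigotes per well. Compound: single 50 nL compound addition per well in DMSO. Incubation: co-culture of at least 90 h after 3 h attachment. Detection: GalScreen β-gal luminescence, detergent lysis, 60 min. Evaluation: parasite load inhibition, %.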
# Calb FLC: C. albicans growth inhibition with fluconazole, primary screen, CaCi-2 strain, Alamar Blue fluorescence | C. albicans CaCi-2 (fluconazole-resistant clinical isolate) + fluconazole, 48 h | 0.57% of 300,000 active | AID 1979, 2009 | growth inhibition, % (concentration not given with the values);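 active = growth inhibition above about 58% in most replicates, limit read from the data, passing the limit was not always enough; inconclusive = exactly half the replicates above a set limit; inactive = most replicates below a set limit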;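 note: all wells also contain fluconazole at 8 µg/ml as a sub-toxic cotreatment; 0% = median of DMSO wells and 100% = median of geldanamycin control wells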
# Numbers without * were called inactive; ? = inconclusive; . = not tested or not shown. In the library only some 5.7% were active in any assay of this set; here they are far more common.
SMILES,Mdm2 MdmX PPI,Beta cell apopt,SKKanGAS inh,CSC inhib,T cruzi inh,Calb FLC
Cc1cccc(OCc2nnc(SC(C)C(=O)O)n2-c2ccccc2)c1 (configuration not stated),18,-7,-1,-8,0,4
Cc1cc(NC(=O)C23CC4CC(C2)CC(n2cnc([N+](=O)[O-])n2)(C4)C3)no1,6,-10,2,-14,55*,-5
O=C(Nc1nc(-c2cccs2)cs1)c1cccc(S(=O)(=O)N2CCCCC2)c1,36,-4,28,24,62*,.
CCN1C(=O)/C(=C\c2ccc(-c3cccc(C(=O)OC)c3)o2)SC1=Nc1ccc(C(=O)O)cc1,30,-5,46,-8,10,10
CCOC(=O)N1CCN(C(=O)Cn2nc(C)n3nc(-c4ccc(CC)cc4)cc3c2=O)CC1,6,0,-5,-14,5,7
Cc1nn(C)c(C)c1CN(Cc1nc(CCC(C)C)no1)C(C)C,1,94*,-13,-1,33,36
Cc1noc(/C=C/c2ccco2)c1S(=O)(=O)N1CCC(C(=O)N2c3ccccc3CC2C)CC1 (configuration not stated),32,-1,8,23,58*,3
OC(CNCCc1ccc(C(F)(F)F)cc1)COc1ccc2ccccc2c1 (configuration not stated),26,34,-10,77*,45,105*
CN(C)S(=O)(=O)c1cccc(NC(=S)N/N=C/c2ccc(O)c(O)c2O)c1,.,.,-16,.,29,77*
O=C(O)c1ccc(N/N=C/c2ccc(-c3ccc(Cl)cc3Cl)o2)cc1,15,-4,84*,44,-13,-9
CC(=O)Nc1ccc(S(=O)(=O)NCCC(=O)NCCCc2ccccc2)cc1,19,0,.,-10,.,.
COc1ccc(C(=O)CC(=O)C(=O)Nc2cc(Cl)c(OC)cc2OC)cc1,-6,6,9,-2,11,4
CCCc1ccc(C(=O)NNc2ccc(F)cc2)cc1,26,-10,1,94*,.,77*
CCCCn1c(N)c(-c2nc3ccccc3s2)c2c([N+](=O)[O-])nn(C)c(=O)c21,33,15,13,9,9,-6
Cc1[nH]n(-c2ccccc2)c(=O)c1C(=O)c1ccc(Cl)cc1,19,-2,8,25,-10,6
CC(=O)c1sc(-c2ccc(Cl)cc2)nc1C,-21,4,-1,-7,-1,11
COc1ccc(CCNc2nc(C)nc3c2oc2ccccc23)cc1OC,11,70,2,-14,9,-1
O=C(O)COc1ccc(Br)cc1CP(=O)(c1ccccc1)c1ccccc1,14,-7,-12,-3,-2,-2
Cc1ccc(S(=O)(=O)N2CCOCC2)cc1NC(=O)Nc1ccc([N+](=O)[O-])cc1,33,2,.,23,.,.
CCn1c(=S)sc2c(=O)n(-c3ccccc3)c(SC)nc21,21,9,12,-2,14,?
Cc1ccc(CC(=O)Nc2ccc(C(=O)N3CCOCC3)cc2)cc1,1,-1,-13,-7,-7,-3
NC(=O)NC(=O)CN1c2cccc3cccc(c23)S1(=O)=O,-10,-9,8,3,-7,5
COc1ccc(C(C)=O)cc1COc1cccnc1[N+](=O)[O-],32,-6,-8,43,2,6
COc1cc(OC)cc(-c2c(-c3cccs3)c3cc(-c4ccc5[nH]ccc5c4)ccc3n2C)c1,42,0,.,4,.,.
CN(C)C1=NC[C@H](Cc2ccccc2)N1CCCC1CCCCC1,43,87*,.,27,.,.
SMILES,Mdm2 MdmX PPI,Beta cell apopt,SKKanGAS inh,CSC inhib,T cruzi inh,Calb FLC
CCCCn1c(NC(=O)C2CCCCC2)nc2ccccc21,40,30,97*,14,27,3
O=S(=O)(NCC(c1cccnc1)N1CCN(c2ccc(F)cc2)CC1)c1ccccc1 (configuration not stated),0,2,2,-3,59*,0
CCC[C@@H]1C[C@@H](C(=O)N[C@@H](C2O[C@H](SC)[C@H](O)[C@@H](O)[C@H]2O)[C@H](C)Cl)N(C)C1 (some centres not stated),-29,4,104*,-7,-13,.
O=C(C[C@@H]1C/C=C\CC[C@@H](Cc2ccc(F)cc2)C(=O)OC[C@@H](Cc2ccccc2)NC1=O)NCCO,14,-2,.,2,.,.
Cc1ccc(C(=O)NC(=S)NNC(=O)c2ccccc2)cc1,22,2,77*,-15,0,15
CCOC(=O)N1CCN(C(=O)c2ccc3c(c2)NC(=O)/C(=C/c2ccccc2)S3)CC1,9,4,93*,7,7,4
CNc1ccc(OC)cc1-n1cnc(-c2ccc([N+](=O)[O-])cc2)c1,17,.,0,8,-2,101*
Cc1ccc(NC(=O)CN2C(=O)S/C(=C/c3ccc(-c4cc(C(=O)O)ccc4C)o3)C2=O)cc1C,5,6,85*,.,-7,18
Cc1ccc(C)c(S(=O)(=O)N2CCCCC2CCNC(=O)C(=O)NC2CC2)c1 (configuration not stated),-4,-5,1,7,8,10
Cc1occc1C(=O)N/N=C/c1ccc(-c2ccccc2)cc1,-124,50,55*,-5,-3,-7
O=C1c2cccc3c(O)ccc(c23)C(=O)N1Cc1ccccc1,9,-1,11,20,1,100*
O=C(Nc1ccccc1)Nc1sccc1-c1nc2ccccc2s1,19,8,5,20,6,-3
CCCCn1c(SCC(=O)Nc2cccc(OC)c2)nc2ccc(N3CCOCC3)cc2c1=O,2,-4,26,39,18,96*
S=c1[nH]nc(-c2cccs2)n1/N=C/c1cn(-c2ccccc2)nc1-c1ccccc1,7,.,75*,25,-8,16
CC(C)(C)OC(=O)NOCC(=O)N(Cc1ccccc1)CC(O)COc1ccccc1 (configuration not stated),-4,-1,5,0,-14,-5
COc1ccc(Cl)cc1Nc1nc(-c2cccnc2)cs1,4,-4,5,41,56*,12
O=C(Nc1nnc(-c2ccccn2)o1)c1cccc(Cl)c1,-6,-4,83*,28,-25,-3
CCc1cc2c(=O)nc3n(c2s1)Cc1ccccc1/C3=C(/O)c1ccc(F)cc1,49,7,9,81*,2,13

# High-throughput results deposited in PubChem BioAssay by several laboratories.
